# Test results reported in ChEMBL document CHEMBL4765490 (J Med Chem, 2021).
# Assays:
# [1] = Inhibition of PKA (unknown origin) incubated for 30 mins using REBtide substrate by ADP-Glo assay; design: species or system Homo sapiens
# Method in brief: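 ADP-Glo reagent was added for 40 min, then detection reagent for 30 min, and luminescence was read. Three experiments in duplicate; curves fitted as for GRK.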
# [2] = Metabolic stability in human liver microsomes assessed as half life at 100 uM in presence of NADPH by LC-MS/MS analysis; type: ADME, Microsome
# Method in brief: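 Stock in DMSO (1 mM) was diluted to a 100 μM working solution in 0.1 M phosphate buffer with 3.3 mM MgCl2. Microsomes (20 mg/mL) were primed with NADPH at 37 °C for 3 min, then dosed with compound. Samples were taken at 0, 5, 10, 15, 30, 45 and 60 min and stopped with cold acetonitrile containing internal standard. Protein was spun out before analysis.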
# [3] = biological target: G protein-coupled receptor kinase 6 (Homo sapiens) (UniProt P43250); test: Inhibition of GRK6 (unknown origin) at 1 uM relative to control
# Sequence of G protein-coupled receptor kinase 6 (Homo sapiens) (P43250 whole entry, looked up): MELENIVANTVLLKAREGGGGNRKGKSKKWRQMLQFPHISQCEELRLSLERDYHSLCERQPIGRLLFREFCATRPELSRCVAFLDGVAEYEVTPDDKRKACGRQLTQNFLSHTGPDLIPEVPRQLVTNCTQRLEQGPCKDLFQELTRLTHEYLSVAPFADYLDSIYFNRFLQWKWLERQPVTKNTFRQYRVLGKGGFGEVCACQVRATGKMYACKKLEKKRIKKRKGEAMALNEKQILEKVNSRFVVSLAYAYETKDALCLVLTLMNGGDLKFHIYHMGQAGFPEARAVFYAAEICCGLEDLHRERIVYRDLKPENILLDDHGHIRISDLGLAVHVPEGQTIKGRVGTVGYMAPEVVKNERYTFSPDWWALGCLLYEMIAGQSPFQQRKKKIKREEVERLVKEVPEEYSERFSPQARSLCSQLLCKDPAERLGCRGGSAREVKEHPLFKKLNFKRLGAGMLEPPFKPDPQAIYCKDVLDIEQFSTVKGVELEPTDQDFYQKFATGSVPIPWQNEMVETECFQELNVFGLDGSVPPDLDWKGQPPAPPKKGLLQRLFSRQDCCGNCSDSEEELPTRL
# [4] = Thermodynamic solubility of compound in phosphate buffer at 6 pH by shake flask method; type: physicochemical; details: pH 6, read-out: Therm_solubility
# [5] = biological target: T1, Beta-adrenergic receptor kinase 1 (Bos taurus, UniProt P21146); test: Inhibition of bovine GRK2 using porcine brain tubulin as substrate incubated for 3 to 5 mins by [gamma32P]ATP based radiometric assay
# T1 sequence (P21146 whole entry): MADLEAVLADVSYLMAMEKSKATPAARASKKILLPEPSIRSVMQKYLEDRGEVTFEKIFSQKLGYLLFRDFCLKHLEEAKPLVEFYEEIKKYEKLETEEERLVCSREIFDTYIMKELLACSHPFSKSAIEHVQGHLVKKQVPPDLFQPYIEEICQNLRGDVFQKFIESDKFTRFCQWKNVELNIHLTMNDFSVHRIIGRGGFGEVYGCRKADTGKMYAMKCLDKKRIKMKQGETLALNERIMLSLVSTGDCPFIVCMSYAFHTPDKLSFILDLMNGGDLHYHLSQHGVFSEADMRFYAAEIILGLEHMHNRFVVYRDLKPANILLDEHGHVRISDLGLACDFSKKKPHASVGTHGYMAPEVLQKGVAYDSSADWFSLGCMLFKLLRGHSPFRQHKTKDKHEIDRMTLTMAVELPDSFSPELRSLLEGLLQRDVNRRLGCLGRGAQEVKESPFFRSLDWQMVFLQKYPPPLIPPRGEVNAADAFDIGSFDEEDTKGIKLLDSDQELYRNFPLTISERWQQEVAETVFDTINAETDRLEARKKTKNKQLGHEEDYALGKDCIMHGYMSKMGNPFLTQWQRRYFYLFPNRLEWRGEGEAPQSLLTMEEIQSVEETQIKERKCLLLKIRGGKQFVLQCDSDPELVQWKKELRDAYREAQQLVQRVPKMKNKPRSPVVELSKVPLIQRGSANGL
# [6] = organism: Homo sapiens
# [7] = biological target: T2, G protein-coupled receptor kinase 5 (Homo sapiens, UniProt P34947)
# Target sequence in this assay (P34947 whole entry, looked up): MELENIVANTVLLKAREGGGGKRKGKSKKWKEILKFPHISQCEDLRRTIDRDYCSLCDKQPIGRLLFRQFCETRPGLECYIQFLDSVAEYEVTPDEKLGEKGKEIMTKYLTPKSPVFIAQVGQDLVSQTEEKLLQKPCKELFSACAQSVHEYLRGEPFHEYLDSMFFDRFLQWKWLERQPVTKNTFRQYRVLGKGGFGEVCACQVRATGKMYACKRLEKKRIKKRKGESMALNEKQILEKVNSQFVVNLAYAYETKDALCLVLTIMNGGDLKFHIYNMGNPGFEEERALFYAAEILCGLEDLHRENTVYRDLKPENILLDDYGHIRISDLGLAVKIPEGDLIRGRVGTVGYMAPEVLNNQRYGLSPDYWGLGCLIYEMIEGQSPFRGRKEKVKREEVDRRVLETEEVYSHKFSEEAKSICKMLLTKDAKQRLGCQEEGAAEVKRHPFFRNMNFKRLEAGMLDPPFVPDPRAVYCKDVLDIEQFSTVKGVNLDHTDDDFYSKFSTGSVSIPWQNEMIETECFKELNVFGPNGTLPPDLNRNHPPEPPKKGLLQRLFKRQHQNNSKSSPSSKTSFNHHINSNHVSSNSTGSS
# [8] = biological target: T3, G protein-coupled receptor kinase 3 (Homo sapiens) (UniProt P35626); test: Inhibition of GRK3 (unknown origin) at 1 uM relative to control; details: time 3-5 min
# T3 sequence (whole entry): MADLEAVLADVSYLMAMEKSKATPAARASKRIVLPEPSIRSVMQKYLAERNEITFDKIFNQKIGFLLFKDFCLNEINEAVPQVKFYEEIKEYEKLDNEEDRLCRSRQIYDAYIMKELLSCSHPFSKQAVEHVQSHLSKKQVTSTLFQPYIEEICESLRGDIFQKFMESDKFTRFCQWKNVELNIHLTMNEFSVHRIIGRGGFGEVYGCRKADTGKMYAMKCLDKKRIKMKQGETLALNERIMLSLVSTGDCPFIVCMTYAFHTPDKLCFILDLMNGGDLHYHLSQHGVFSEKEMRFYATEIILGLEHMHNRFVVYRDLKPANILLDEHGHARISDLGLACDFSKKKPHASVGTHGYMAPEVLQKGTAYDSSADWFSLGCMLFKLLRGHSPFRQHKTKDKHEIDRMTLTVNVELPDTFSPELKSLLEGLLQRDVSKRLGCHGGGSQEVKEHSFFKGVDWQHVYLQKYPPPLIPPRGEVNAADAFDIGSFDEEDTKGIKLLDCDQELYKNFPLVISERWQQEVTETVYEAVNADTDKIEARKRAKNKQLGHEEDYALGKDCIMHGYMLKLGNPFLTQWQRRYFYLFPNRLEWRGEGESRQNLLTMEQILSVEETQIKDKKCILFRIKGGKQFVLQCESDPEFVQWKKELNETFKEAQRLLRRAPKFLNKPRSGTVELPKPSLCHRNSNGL
# [9] = biological target: T2, G protein-coupled receptor kinase 5; test: Covalent inhibition of GRK5 (unknown origin) using porcine brain tubulin as substrate by [gamma32P]ATP based radiometric assay
# Target sequence in this assay (P34947 whole entry): as the sequence (P34947 whole entry, looked up) above
# [10] = biological target: T2, G protein-coupled receptor kinase 5; test: Inhibition of human GRK5 using porcine brain tubulin as substrate incubated for 3 to 5 mins by [gamma32P]ATP based radiometric assay
# Target sequence in this assay (P34947 whole entry): as the sequence (P34947 whole entry, looked up) above
compound,measurement,setting,value
C=CCNC(=O)c1c(C)[nH]c(/C=C2\C(=O)Nc3ccc(C(=O)N[C@H](C)c4ccccc4)cc32)c1C,IC50,[1],> 250 µM
Cc1[nH]c(/C=C2\C(=O)Nc3ccc(C(=O)N[C@H](C)c4ccccc4)cc32)c(C)c1NC(=O)CCl (mixture of isomers),t1/2,[2],13.3 min
same,IC50,[1],> 250 µM
CCN(CC)CCNC(=O)c1c(C)[nH]c(/C=C2\C(=O)Nc3ccc(C(=O)N[C@H](C)c4ccccc4)cc32)c1C,IC50,[1],> 250 µM
C#CCNC(=O)c1c(C)[nH]c(/C=C2\C(=O)Nc3ccc(C(=O)N[C@H](C)c4ccccc4)cc32)c1C,inhibition,[3],94%
CCN(CC)CCNC(=O)c1c(C)[nH]c(/C=C2\C(=O)Nc3ccc(F)cc32)c1C (mixture of isomers) [SUNITINIB],solubility thermodynamic,[4],350 µg/mL
Cc1[nH]c(/C=C2\C(=O)Nc3ccc(C(=O)N[C@H](C)c4ccccc4)cc32)c(C)c1NC(=O)C(O)CCl (some centres undefined),IC50,[1],> 250 µM
CC1=C(C(=O)Nc2ccc3[nH]ncc3c2)C(c2ccc(F)c(C(=O)NCc3ccccn3)c2)NC(=O)N1 (centres undefined),IC50,[1],> 250 µM
C#CCCNC(=O)c1c(C)[nH]c(/C=C2\C(=O)Nc3ccc(C(=O)N[C@H](C)c4ccccc4)cc32)c1C (mixture of isomers),IC50,[5],130 µM
same,IC50,[1],> 250 µM
Cc1[nH]c(/C=C2\C(=O)Nc3ccc(C(=O)N[C@H](C)c4ccccc4)cc32)c(C)c1NC(=O)CBr (mixture of isomers),Ratio IC50,[6],5
same,Kinact,[7],> 1 min⁻¹
same,inhibition,[3],97%
same,inhibition,[8],21%
same,IC50,[1],> 250 µM
same,Ki,[9],0.11 µM
Fc1ccc([C@@H]2CCNC[C@H]2COc2ccc3c(c2)OCO3)cc1 [PAROXETINE],IC50,[1],850 µM
Cc1[nH]c(/C=C2\C(=O)Nc3ccc(C(=O)N[C@H](C)c4ccccc4)cc32)c(C)c1NC(=O)/C(C#N)=C/C(C)(C)C,IC50,[1],> 250 µM
C=CCCNC(=O)c1c(C)[nH]c(/C=C2\C(=O)Nc3ccc(C(=O)N[C@H](C)c4ccccc4)cc32)c1C (mixture of isomers),IC50,[10],1.94 µM
